Broadly, the AC50 is the concentration giving half of the maximal activity seen.

Each structure is given as a SMILES string. Several values for one entry are separate records, joined by “and”; a condition that tells them apart may be missing. Equal entries are not always repeated. Inconclusive results are not listed. Activity calls are given as the source filed them.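 How the source made its calls: active means growth-curve midpoint potency at or below a set limit tied to the top tested dose, or full inhibition throughout; inconclusive means flat partial inhibition between 30 and 70%, or poor fit; inactive means the rest.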 Where only a bound is given, the exact number is not on record here.

The first test relates to C. albicans CaCi-8 + fluconazole, Alamar Blue, 48 h. The test is described as follows: fluconazole-treated resistant Candida growth reduction – CaCi-8 resistant strain, dry powder, set 6, antifungal resistance reversal project, dose response (AID 493069).
Details: not given
In a few lines:
(§1)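 Test system – fluconazole-resistant Candida albicans isolate CaCi-8 · Amount – fungal inoculum at starting OD600 of 0.00015 · Signal – Alamar Blue fluorescence, Ex 544/Em 590 nm · Timing – 48 h at 37 °C, dye 2 h RT · Probe or stimulus – fluconazole at 8 µg/mL in the growth medium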
`COC(=O)Cn1nc(-c2ccc(C)cc2)c2ccccc21`: the AC50 was 13.8 µM.

For the compound `O=C(O)Cn1nc(-c2ccccc2)c2ccccc21`, the AC50 is > 26 µM (inactive).

For the compound `O=C(Cn1c2ccccc2c2nc3n(c(=O)c21)CCS3)N1CCCC1`, the concentration at half-maximal activity (AC50) is 1.43 µM and 6.75 µM.

In the case of `CC1CCN(C(=O)Cn2c3ccccc3c3nc4n(c(=O)c32)CCS4)CC1`, the AC50 is 5.56 µM.

Consider `COC(=O)Cn1nc(-c2ccccc2)c2ccccc21`, for which the AC50 was 4.99 µM.

Regarding `CC1CCN(C(=O)Cn2c3ccc(F)cc3c3nc4n(c(=O)c32)CCCS4)CC1`, the AC50 was 22.9 µM.

On to `COC(=O)Cn1nc(-c2ccc(Cl)cc2)c2ccccc21`, for which the AC50 is 15.8 µM.

Take `O=c1c2[nH]c3ccccc3c2nc2n1CCS2`: the AC50 is 17.6 µM.

Take `O=c1c2[nH]c3ccc(F)cc3c2nc2n1CCS2`: the AC50 is 5.76 µM.

`O=C(Cn1c2ccccc2c2ccncc21)N1CCCCC1`: the AC50 was 26.2 µM.

With `O=C(Cn1c2ccccc2c2nc3n(c(=O)c21)CCS3)N1CCOCC1`, the AC50 was 4.83 µM.

As to `O=C(Cn1c2ccccc2c2nc3n(c(=O)c21)CCS3)N1CCCCC1`, the AC50 was 3.88 µM.

System in the next test: not listed separately
Described as above. The note with it: C. albicans CaCi-8 + fluconazole, Alamar Blue, 48 h; at 2.6 µM (top of the series). In short, it runs like this: as §1
On the technique in general: Resazurin is reduced to fluorescent resorufin, in cell work by metabolically active cells.
Turning to `COc1ccc2c(c1)c1nc3n(c(=O)c1n2CC(=O)N1CCC(C)CC1)CCS3`, the growth change, negative = inhibition is -12.4% (inactive).

The test is the same for the next values; noted with them: C. albicans CaCi-8 + fluconazole, Alamar Blue, 48 h; at 26 µM (top of the series).
With `CCN(CC)C(=O)Cn1c2ccc(F)cc2c2nc3n(c(=O)c21)CCS3`, the growth change, negative = inhibition is 3.38% (inactive).

Take `CCN(CC)C(=O)Cn1c2ccccc2c2nc3n(c(=O)c21)CCS3`: the growth change, negative = inhibition was 10.7% (inactive).

For the compound `O=C(Cn1c2ccc(F)cc2c2nc3n(c(=O)c21)CCS3)N1CCCCCC1`, the growth change, negative = inhibition was -36.1% (inactive).

With `O=C(Cn1c2ccc(F)cc2c2nc3n(c(=O)c21)CCS3)N1CCCC1`, the growth change, negative = inhibition was -25.5% (inactive).

For `O=C(Cn1c2ccccc2c2nc3n(c(=O)c21)CCCS3)c1ccc(F)cc1`, the growth change, negative = inhibition was -20.3% (inactive).

On to `O=C(Cn1c2ccc(F)cc2c2nc3n(c(=O)c21)CCS3)N1CCCCC1`, for which the growth change, negative = inhibition was -17% (inactive).

For `O=C(Cn1c2ccccc2c2nc3n(c(=O)c21)CCS3)NCCc1ccc(Cl)cc1`, the growth change, negative = inhibition was -16.6% (inactive).

Values taken from PubChem BioAssay AID493069 (Broad Institute, 2011).
